Source: ChEMBL document CHEMBL1137143, “Synthesis of C8-linked pyrrolo[2,1-c][1,4]benzodiazepine-acridone/acridine hybrids as potential DNA-binding agents” (Bioorg Med Chem Lett, 2004)

Key:
Nucleic Acid [1] = assay: (§1) DNA-binding ability was determined by thermal denaturation method using calf thymus (CT) DNA; expressed as Delta Tm after 18 hr; type: functional; settings: Bos taurus
How it was run: (§2)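 Thermal melting of CT-DNA, 100 µM, with ligand at 20 µM (1:5 PBD:DNA molar ratio) in 10 mM sodium phosphate + 1 mM EDTA, pH 7.00; incubated at 37 °C for 0 h or 18 h before melting. ΔTm taken relative to DNA alone, whose Tm is a mean of 10 separate determinations.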

Bos taurus [2] = species: Bos taurus; assay: as §1; type: functional, organism-based; how it was run: as §2
Bos taurus [3] = species: Bos taurus; assay: (§3) DNA-binding ability was determined by thermal denaturation method using calf thymus (CT) DNA; expressed as Delta Tm after 0 hr; type: functional, organism-based; how it was run: as §2
Nucleic Acid [4] = assay: as §3; type: functional; settings: Bos taurus; how it was run: as §2
UACC-62 = assay: In vitro cytotoxicity was determined against UACC-62 cell line; type: functional; settings: Homo sapiens, read-out: LC50 (the source's name)
A498 = assay: In vitro cytotoxicity was determined against A498 cell line; type: functional; settings: Homo sapiens, read-out: LC50 (the source's name)
NCI-H23 = assay: In vitro cytotoxicity was determined against NCI-H23 cell line; type: functional; settings: Homo sapiens, read-out: LC50 (the source's name)
M14 = assay: In vitro cytotoxicity was determined against M14 cell line; type: functional; settings: Homo sapiens, read-out: LC50 (the source's name)

Row | Structure (SMILES) | ΔTm (Nucleic Acid [1]) [°C] | ΔTm (Bos taurus [2]) [°C] | ΔTm (Bos taurus [3]) [°C] | ΔTm (Nucleic Acid [4]) [°C] | CC50 (UACC-62) [µM] | CC50 (A498) [µM] | CC50 (NCI-H23) [µM] | CC50 (M14) [µM]
1 | COc1cc2c(cc1OCCNC(=O)c1cccc3c(O)c4ccccc4nc13)N=C[C@@H]1CCCN1C2=O | 5.7 | 5.7 | 4.7 | 4.7 | – | – | – | –
2 | COc1cc2c(cc1O)N=C[C@@H]1CCCN1C2=O | 0.7 | – | – | 0.4 | – | – | – | –
3 | COc1cc2c(cc1OCCCNC(=O)c1cccc3cc4ccccc4nc13)N=C[C@@H]1CCCN1C2=O | 7.7 | – | – | 5.9 | – | – | – | –
4 | COc1cc2c(cc1OCCCNC(=O)c1cccc3c(O)c4ccccc4nc13)N=C[C@@H]1CCCN1C2=O | 12.5 | – | – | 11 | < 0.01 | 0.05 | 0.07 | < 0.01
5 | COc1cc2c(cc1OCCNC(=O)c1cccc3cc4ccccc4nc13)N=C[C@@H]1CCCN1C2=O | 5 | – | – | 3.1 | – | – | – | –
